# PubChem BioAssay
# Calls of active or inactive are those of the source.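 How the source made its calls, unless noted: active means fluorescence slope higher than the sample average by over 3 SD (cut at about -0.22 in these data, passing the limit was not always enough); inactive means the rest.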
# Legend:
# [1] = inhibitors of TNFa-induced NFkB p65 translocation, primary screen, imaging, HUVEC, MLSMR starter and 10KST1 sets (AID 438;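 active means inhibition above 20% together with a positive visual image hit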;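 further: compound added about 3h40 before a 20 min TNFalpha stimulation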;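 on inhibition: signal is the nuclear over cytoplasmic p65 intensity ratio per well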); settings: HUVEC TNFa-induced p65 nuclear translocation; cell count: measured here: nuclei count (cytotoxicity indicator), at 2.08 µM; inhibition: at 2 µM, stronger effect = higher value, 0% TNFa-plus-vehicle, 100% no-TNFa wells
# [2] = endothelial E-selectin expression blockers – imaging, HUVEC, immunofluorescence, MLSMR starter and 10KST1 sets, primary screen (AID 487;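 active means visually confirmed hit in the image check and inhibition above 20%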;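 on inhibition: signal is fraction of cell area covered by stained E-selectin grains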;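 on nuclei count: 100% = median nuclei count of all wells on the same plate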); settings: HUVEC TNFalpha-induced E-selectin immunofluorescence imaging, at 2 µM; inhibition: stronger effect = higher value; nuclei count: measured here: cell number, toxicity
# [3] = Primary imaging screen for DUSP6 inhibitors that restore phospho-Erk in transfected HeLa cells, chemical complementation (AID 609;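 active means compounds giving at least 50% inhibition in the cell-based MKP-3 phosphatase rescue imaging test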;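 on inhibition: phospho-Erk level distribution per well compared with pooled transfected vehicle control wells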); settings: HeLa MKP-3 transfected, phospho-Erk imaging KS statistic, at 10 µM, cells stimulated with TPA for 15 min
# [4] = target: Dual specificity protein phosphatase 6 (Homo sapiens) (UniProt Q16828); experiment: as above; settings: HeLa MKP-3 transfected, phospho-Erk imaging KS statistic; at 10 µM; stronger effect = higher value; cells stimulated with TPA for 15 min
# [5] = target: Voltage-gated potassium channel subunit beta-2 (Rattus norvegicus) (UniProt P62483); experiment: inhibitors of rat Kvbeta2 reductase activity – biochemical, NADPH fluorescence, primary screen (AID 622); settings: recombinant KvBeta, 4-cyanobenzaldehyde reduction, at 10 µM, stronger effect = higher value;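 further: slope of raw intensity against log time taken from 70 to 1610 s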
# [6] = target: Voltage-gated potassium channel subunit beta-2 (Rattus norvegicus) (UniProt P62483); experiment: enhancers of rat Kvbeta2 NADPH turnover – biochemical, NADPH fluorescence, primary screen (AID 623;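 active means NADPH fluorescence slope more negative than the mean of all samples by about 3 SD, 99.7% confidence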;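 further: fluorescence intensity change per second fitted from 20 to 320 s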); settings: Recombinant KvBeta, NADPH fluorescence decrease slope, 10 min; at 10 µM; stronger effect = lower value
# [7] = target: Muscarinic acetylcholine receptor M4 (Homo sapiens) (UniProt P08173); experiment: M4-linked GIRK flux change, two-sided – cell-based, HEK293 M4/GIRK, thallium flux, BTC-AM, M4 allosteric agonist project, primary screen (AID 625;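 active means fluorescence slope after compound addition differing from the mean of all tested samples at 99.7% confidence, mostly higher but some lower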;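 further: thallium influx through GIRK channels coupled to M4 in HEK293 cells with BTC-AM dye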); settings: at 10 µM, actives lie on both sides
# Outline: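 Material: M4/GIRK1/GIRK2 stable HEK293 cell line. Medium: pH 7.3 thallium assay buffer. Dosing: single compound concentration, 10 µM final. Schedule: 1 h dye loading, 2 min kinetic read. Measured by: kinetic fluorescence with BTC-AM dye. Read-out: post-addition slope, 15–24 s, of baseline-normalized fluorescence. Benchmarks: carbachol and DMSO controls.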
# [8] = inhibitors of larval lipid processing in zebrafish, primary screen, whole organism, PED6 fluorescence, gall bladder and intestine (AID 686;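 active means a full or partial loss of lipid-probe fluorescence in the fish gall bladder, intestine or both, judged by eye; inactive means no fluorescence loss, or compound toxic to the fish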;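 further: larvae 5 to 7 days old with five fish per well; signal comes from phospholipase A2 cleavage of quenched PED6 carried via bile; overnight exposure to compound and PED6 before scoring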); settings: Zebrafish larvae PED6 lipid processing, fluorescence scoring; screened at 20 µM (by protocol)
# Outline: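 System: live zebrafish larvae aged 5-7 days, whole organism; measure: graded gall bladder and intestinal fluorescence inhibition per well; incubation: overnight exposure; reagent: ingested quenched lipid PED6 at 100 nM; signal: By-eye fluorescence microscopy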
# [9] = loss of swimming-algae plug formation – whole organism, Chlamydomonas reinhardtii, WT vs cilia-less mutant, absorbance, 96-well, primary screen (AID 463189;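 active means inhibition at or above 50% relative to wild type and mutant plate controls; inactive means inhibition below 50%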;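 further: 0% = wild type cc124 cells in DMSO and 100% = ciliumless bld1 mutant cells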); settings: Chlamydomonas reinhardtii gravitaxis, OD600 absorbance, 2 days; at 10 µM; stronger effect = higher value
# [10] = measured here: cell density z-score
# [11] = measured here: nuclear c-Myc green intensity z-score
# [12] = measured here: nuclear pErk red intensity z-score, stronger effect = higher value
# Chain of Voltage-gated potassium channel subunit beta-2 (Rattus norvegicus) (P62483 whole entry, looked up): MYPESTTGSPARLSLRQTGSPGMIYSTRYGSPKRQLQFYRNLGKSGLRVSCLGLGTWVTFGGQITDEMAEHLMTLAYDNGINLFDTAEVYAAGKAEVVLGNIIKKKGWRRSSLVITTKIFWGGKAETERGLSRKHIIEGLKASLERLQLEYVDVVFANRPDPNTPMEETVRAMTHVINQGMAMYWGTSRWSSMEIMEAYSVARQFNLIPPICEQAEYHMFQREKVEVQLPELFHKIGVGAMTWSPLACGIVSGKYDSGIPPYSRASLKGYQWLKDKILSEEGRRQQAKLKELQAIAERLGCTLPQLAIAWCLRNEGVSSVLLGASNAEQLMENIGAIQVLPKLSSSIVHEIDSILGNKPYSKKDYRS
# Chain of Muscarinic acetylcholine receptor M4 (Homo sapiens) (P08173 whole entry, looked up): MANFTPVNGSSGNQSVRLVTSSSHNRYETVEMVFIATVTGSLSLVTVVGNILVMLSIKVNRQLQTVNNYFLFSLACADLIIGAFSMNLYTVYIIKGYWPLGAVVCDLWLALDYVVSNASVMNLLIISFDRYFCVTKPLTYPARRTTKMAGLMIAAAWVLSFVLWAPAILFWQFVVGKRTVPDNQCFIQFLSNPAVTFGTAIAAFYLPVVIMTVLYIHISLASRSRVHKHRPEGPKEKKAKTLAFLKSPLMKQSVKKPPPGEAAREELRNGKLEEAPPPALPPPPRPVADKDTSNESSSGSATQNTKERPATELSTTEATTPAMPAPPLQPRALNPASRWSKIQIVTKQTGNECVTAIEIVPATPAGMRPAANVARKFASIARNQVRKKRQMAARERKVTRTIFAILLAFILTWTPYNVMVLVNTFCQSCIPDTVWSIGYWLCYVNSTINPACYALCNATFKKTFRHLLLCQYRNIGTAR
# Chain of Dual specificity protein phosphatase 6 (Homo sapiens) (Q16828 whole entry, looked up): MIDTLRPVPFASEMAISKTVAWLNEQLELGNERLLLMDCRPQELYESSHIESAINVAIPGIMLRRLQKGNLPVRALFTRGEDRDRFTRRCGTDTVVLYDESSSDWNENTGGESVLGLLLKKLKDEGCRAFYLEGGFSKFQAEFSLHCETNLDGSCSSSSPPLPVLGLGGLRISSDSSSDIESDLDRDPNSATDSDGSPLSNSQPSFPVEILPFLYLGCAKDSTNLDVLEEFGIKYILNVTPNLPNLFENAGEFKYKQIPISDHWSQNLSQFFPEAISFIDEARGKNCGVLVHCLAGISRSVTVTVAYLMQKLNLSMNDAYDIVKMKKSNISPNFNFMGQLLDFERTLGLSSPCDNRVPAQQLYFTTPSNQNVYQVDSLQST
SMILES,cell count [1],inhibition [1],inhibition [2],nuclei count [2] [%],"z-score [3, 10]","z-score [3, 11]","z-score [3, 12]",inhibition [4],fluorescence slope [5],NADPH fluorescence slope [6],fluorescence slope [7],outcome [8],inhibition [9]
CC(=O)/C=C(\C)NCCNc1c(F)c(F)c(CO)c(F)c1F,570,-4.3% (inactive),-22.3% (inactive),145,0.666,-0.56,0.111,1.9e-07% (inactive),-0.319 (inactive),-1.4e-05 (inactive),0.00522 (inactive),inactive,42.2% (inactive)
Cc1nnc2n(C3CCCCC3)c(=O)c3c4c(sc3n12)COC(C)(C)C4,471,-0.7% (inactive),-19% (inactive),96.4,-2.3,1.13,-0.467,-3.97% (inactive),-0.389 (inactive),7.7e-06 (inactive),0.00567 (inactive),inactive,11.1% (inactive)
Clc1ccccc1CN(Cc1ccccc1)c1ncnc2nc[nH]c12,523,7.2% (inactive),5.3% (inactive),93,-3.05,1.38,0.29,1.63% (inactive),-0.481 (inactive),-4.9e-05 (inactive),0.00447 (inactive),inactive,38.7% (inactive)
COCCCNC(=O)c1c(N)n(/N=C/c2ccccn2)c2nc3ccccc3nc12,736,7.3% (inactive),5.4% (inactive),148,0.26,1.28,1.17,-1.12% (inactive),-0.424 (inactive),-5.6e-05 (inactive),0.00553 (inactive),inactive,82.5% (active)
CCOC(=O)/C(C#N)=C1/SC(CCO)C(=O)N1c1ccccc1 (stereo unspecified),541,-19.2% (inactive),-6.8% (inactive),122,-0.811,0.0733,0.776,-2.59% (inactive),-0.373 (inactive),-2e-05 (inactive),0.00516 (inactive),inactive,-8.39% (inactive)
O=C1C(=O)N(Cc2cccnc2)C(c2ccccn2)/C1=C(/O)c1ccccc1 (stereo unspecified),620,-5.9% (inactive),-74.4% (inactive),158,-0.531,0.731,-0.436,-8.95% (inactive),-0.503 (inactive),-6.6e-05 (inactive),0.00562 (inactive),inactive,6.67% (inactive)
CC(NC(=O)NCCCn1ccnc1)(C(F)(F)F)C(F)(F)F,679,2.1% (inactive),-67.3% (inactive),166,-0.846,-0.74,0.188,-13.3% (inactive),-0.438 (inactive),-5.8e-05 (inactive),0.005 (inactive),inactive,0.921% (inactive)
